In data set [1] the test system is Mus musculus. The experiment in a line: Neurotoxicity in CF1 albino mouse at 450 mg/kg, ip after 0.5 hrs. In kind it is toxicity, organism-based. On the set-up: dose 450 mg/kg, route intraperitoneal. The note with it: in vivo. The gist of the method:
(§1)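 Male CF no. 1 albino mice (18-25 g) received a single ip dose as a suspension in 0.5% methylcellulose. The read-out was the number of animals showing neurotoxicity (minimal motor impairment) over the number tested.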

In data set [2] the test system is Mus musculus. Nature of the data set: Anticonvulsant activity in CF1 albino mouse assessed as protection against maximal electroshock-induced seizures at 50 mg/kg, ip after 0.5 hrs. In kind it is functional, organism-based. On the set-up: dose 50 mg/kg. The gist of the method:
(§2)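 Adult male CF no. 1 albino mice (18-25 g). Test compound suspended in 0.5% methylcellulose and given intraperitoneally at 0.01 mL/g body weight. Maximal electroshock challenge at the stated time. Read-out is the number of animals protected over the number tested; neurotoxicity is scored in parallel.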
A general note: Protection in the maximal electroshock model is a classic sign of anticonvulsant action.

The test system of data set [3] is Mus musculus. The experiment in a line: Anticonvulsant activity in CF1 albino mouse assessed as protection against scMet-induced seizures at 450 mg/kg, ip after 0.5 hrs. Type of data set: functional, organism-based. On the set-up: dose 450 mg/kg. The gist of the method:
(§3)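 Adult male CF no. 1 albino mice (18-25 g) dosed intraperitoneally with compound suspended in 0.5% methylcellulose (0.01 mL/g). Convulsant challenge given subcutaneously as a 0.85% pentylenetetrazol solution in 0.9% saline. Read-out is animals protected over animals tested, with neurotoxicity scored in parallel.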

In data set [4] the test system is Mus musculus. The experiment in a line: Anticonvulsant activity in CF1 albino mouse assessed as protection against scMet-induced seizures at 450 mg/kg, ip after 4 hrs. On the set-up: dose 450 mg/kg. In kind it is functional, organism-based. The gist of the method:
as §3

The subject of data set [5] is Mus musculus. Nature of the data set: Anticonvulsant activity in CF1 albino mouse assessed as protection against scMet-induced seizures at 50 mg/kg, ip after 0.5 hrs. In kind it is functional, organism-based. On the set-up: dose 50 mg/kg. In a few lines: as §3
In data set [6] the test system is Mus musculus. The experiment in a line: Neurotoxicity in CF1 albino mouse at 150 mg/kg, ip after 4 hrs. In kind it is toxicity, organism-based. On the set-up: dose 150 mg/kg, route intraperitoneal. The note with it: in vivo. The gist of the method: as §1
Data set [7] relates to Mus musculus. The experiment in a line: Neurotoxicity in CF1 albino mouse at 50 mg/kg, ip after 4 hrs. Type of data set: toxicity, organism-based. The note with it: in vivo. On the set-up: dose 50 mg/kg, route intraperitoneal. In a few lines: as §1
Data set [8] has as its system Mus musculus. The experiment in a line: Anticonvulsant activity in CF1 albino mouse assessed as protection against scMet-induced seizures at 150 mg/kg, ip after 0.5 hrs. Type of data set: functional, organism-based. On the set-up: dose 150 mg/kg. The gist of the method:
as §3

For data set [9], the system named is Mus musculus. The experiment in a line: Neurotoxicity in CF1 albino mouse at 50 mg/kg, ip after 0.5 hrs. In kind it is toxicity, organism-based. On the set-up: dose 50 mg/kg, route intraperitoneal. The note with it: in vivo. The gist of the method:
as §1

In data set [10] the test system is Mus musculus. The experiment in a line: Anticonvulsant activity in CF1 albino mouse assessed as protection against maximal electroshock-induced seizures at 450 mg/kg, ip after 0.5 hrs. In kind it is functional, organism-based. On the set-up: dose 450 mg/kg. In a few lines:
as §2

Data set [11] has as its system Mus musculus. The experiment in a line: Anticonvulsant activity in CF1 albino mouse assessed as protection against maximal electroshock-induced seizures at 50 mg/kg, ip after 4 hrs. Type of data set: functional, organism-based. On the set-up: dose 50 mg/kg. The gist of the method: as §2
In data set [12] the test system is Mus musculus. The experiment in a line: Anticonvulsant activity in CF1 albino mouse assessed as protection against scMet-induced seizures at 150 mg/kg, ip after 4 hrs. In kind it is functional, organism-based. On the set-up: dose 150 mg/kg. In a few lines:
as §3

Data set [13] deals with Mus musculus. Nature of the data set: Anticonvulsant activity in CF1 albino mouse assessed as protection against maximal electroshock-induced seizures at 150 mg/kg, ip after 0.5 hrs. In kind it is functional, organism-based. On the set-up: dose 150 mg/kg. The gist of the method:
as §2

Data set [14] deals with Mus musculus. Nature of the data set: Anticonvulsant activity in CF1 albino mouse assessed as protection against maximal electroshock-induced seizures at 450 mg/kg, ip after 4 hrs. In kind it is functional, organism-based. On the set-up: dose 450 mg/kg. The gist of the method: as §2
For data set [15], the system named is Mus musculus. The experiment in a line: Neurotoxicity in CF1 albino mouse at 450 mg/kg, ip after 4 hrs. On the set-up: dose 450 mg/kg, route intraperitoneal. In kind it is toxicity, organism-based. The note with it: in vivo. In a few lines:
as §1

In data set [16] the test system is Mus musculus. Nature of the data set: Neurotoxicity in CF1 albino mouse at 150 mg/kg, ip after 0.5 hrs. On the set-up: dose 150 mg/kg, route intraperitoneal. Type of data set: toxicity, organism-based. The note with it: in vivo. In a few lines: as §1
Data set [17] deals with Mus musculus. Nature of the data set: Anticonvulsant activity in CF1 albino mouse assessed as protection against maximal electroshock-induced seizures at 150 mg/kg, ip after 4 hrs. Type of data set: functional, organism-based. On the set-up: dose 150 mg/kg. In a few lines: as §2
Data set [18] has as its system Mus musculus. The experiment in a line: Anticonvulsant activity in CF1 albino mouse assessed as protection against scMet-induced seizures at 50 mg/kg, ip after 4 hrs. Type of data set: functional, organism-based. On the set-up: dose 50 mg/kg. In a few lines: as §3
For data set [19], the system named is Mus musculus. Nature of the data set: Anticonvulsant activity in ip dosed CF1 albino mouse assessed as protection against 32 mA current-induced seizure by 6Hz psychomotor seizure test. Type of data set: functional. The gist of the method: (§4)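 In the 6 Hz psychomotor seizure test, male CF no. 1 albino mice (18-25 g) received the compound ip in 0.5% methylcellulose. Stimulation was at 32 or 44 mA. Doses were varied to give 3-4 points between 0% and 100% protection, and ED50 with 95% confidence interval came from probit analysis.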

Data set [20] is filed under the species Mus musculus. The experiment in a line: Protective index, ratio of TD50 for CF1 albino mouse to ED50 for 32 mA current-induced CF1 albino mouse seizure model. In kind it is functional. The gist of the method: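 Protective index is the mouse TD50 (minimal motor impairment) divided by the 6 Hz test ED50 at 32 or 44 mA. Male CF no. 1 mice were dosed ip in 0.5% methylcellulose, and values came from probit analysis.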

Data set [21] concerns Mus musculus. Nature of the data set: Anticonvulsant activity in ip dosed CF1 albino mouse assessed as protection against 44 mA-current-induced seizure by 6Hz psychomotor seizure test. In kind it is functional. The gist of the method:
as §4

For data set [22], the system named is Mus musculus. The experiment in a line: Neurotoxicity in ip dosed CF1 albino mouse assessed as minimal motor impairment. Type of data set: toxicity, organism-based. The note with it: mouse, in vivo. In a few lines:
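Mice: male CF no. 1 albino (18-25 g), ip dosing in 0.5% methylcellulose. Minimal motor impairment was scored, with doses varied to give four points between no impairment and all animals impaired.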

With `CC1(C)C(C)(C)C1(Br)C(=O)O`, the Activity result in the data set on Mus musculus [1], with Mus musculus [2], with Mus musculus [3], in the data set on Mus musculus [4], in the data set on Mus musculus [5] and with Mus musculus [6] was “Non-toxic” in each case. Also, the Activity result with Mus musculus [7], in the data set on Mus musculus [8], in the data set with Mus musculus [9], in the data set on Mus musculus [10], with Mus musculus [11] and with Mus musculus [12] was “Non-toxic” throughout. Moreover, the Activity result in the data set on Mus musculus [13], in the data set on Mus musculus [14], in the data set with Mus musculus [15], in the data set on Mus musculus [16], in the data set on Mus musculus [17] and with Mus musculus [18] was “Non-toxic” throughout.

With `CC1(C)C(C(N)=O)C1(C)C`, the ED50 in the data set with Mus musculus [19] is 72 mg/kg; in the data set with Mus musculus [21], greater than 200 mg/kg; in the data set with Mus musculus [22], 99 mg/kg. For the same molecule, the PI in the data set listed under Mus musculus [20] is 1.4.

Consider `CC1(C)C(C)(C)C1(Br)C(N)=O`, for which the Activity result in the data set on Mus musculus [1] was “Toxic”; in the data set with Mus musculus [2], “Non-toxic”; with Mus musculus [3], “Non-toxic”; in the data set on Mus musculus [4] it was “Non-toxic”; in the data set on Mus musculus [5], “Non-toxic”; in the data set with Mus musculus [6], “Non-toxic”. Moreover, the Activity entry with Mus musculus [7], in the data set on Mus musculus [8], in the data set on Mus musculus [10], in the data set with Mus musculus [11], in the data set with Mus musculus [12] and in the data set with Mus musculus [13] was “Non-toxic” each time. Besides, the Activity result in the data set with Mus musculus [14], in the data set on Mus musculus [17] and in the data set on Mus musculus [18] was “Non-toxic” each time.

As a reminder, the ED50 is the midpoint of the dose-response relation.

The values are drawn from ChEMBL document CHEMBL1153988 (J Med Chem, 2009).
